≈ marks a conversion by molar mass, not a printed value.

Holding throughout (format): functional
Test [1] concerns Mythimna separata. Briefly: Insecticidal activity against Mythimna separata (Oriental armyworm) fourth-instar larvae infected Zea mays leaves assessed as larvicidal activity at 200 mg/L measured 2 days post dose. Put shortly:
(§1)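 Foliar application test: individual corn (Tangyu 10) leaves were placed on moistened filter paper in Petri dishes.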

Test [2] concerns Culex pipiens pallens. Briefly: Insecticidal activity against Culex pipiens pallens (mosquito) fourth-instar larvae assessed as larvicidal activity at 2 mg/L measured 3 days post dose. Put shortly: (§2)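 Mosquito larvicidal test: compounds were dissolved in acetone and diluted with distilled water to the test concentrations.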
Test [3] concerns Culex pipiens pallens. Briefly: Insecticidal activity against Culex pipiens pallens (mosquito) fourth-instar larvae assessed as larvicidal activity at 0.5 mg/L measured 3 days post dose. The method in brief: as §2
For test [4], the system named is Culex pipiens pallens. Briefly: Insecticidal activity against Culex pipiens pallens (mosquito) fourth-instar larvae assessed as larvicidal activity at 1 mg/L measured 3 days post dose. Put shortly: as §2
Test [5] has as its system Mythimna separata. The experiment in a line: Insecticidal activity against Mythimna separata (Oriental armyworm) fourth-instar larvae infected Zea mays leaves assessed as larvicidal activity at 5 mg/L measured 2 days post dose. Put shortly:
as §1

In test [6] the test system is Mythimna separata. Briefly: Insecticidal activity against Mythimna separata (Oriental armyworm) fourth-instar larvae infected Zea mays leaves assessed as larvicidal activity at 10 mg/L measured 2 days post dose. Put shortly:
as §1

Test [7] relates to Mythimna separata. The experiment in a line: Insecticidal activity against Mythimna separata (Oriental armyworm) fourth-instar larvae infected Zea mays leaves assessed as larvicidal activity at 20 mg/L measured 2 days post dose. The method in brief: as §1
The subject of test [8] is Mythimna separata. The experiment in a line: Insecticidal activity against Mythimna separata (Oriental armyworm) fourth-instar larvae infected Zea mays leaves assessed as larvicidal activity at 50 mg/L measured 2 days post dose. The method in brief:
as §1

Test [9] has as its system Mythimna separata. The experiment in a line: Insecticidal activity against Mythimna separata (Oriental armyworm) fourth-instar larvae infected Zea mays leaves assessed as larvicidal activity at 100 mg/L measured 2 days post dose. The method in brief:
as §1

For test [10], the system named is Plutella xylostella. The experiment in a line: Insecticidal activity against Plutella xylostella (diamondback moth) s-instar larvae infected in fresh cabbage leaves assessed as larvicidal activity at 20 mg/L measured 2 days post dose. Put shortly:
(§3)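 Leaf-dip (spray) test: a 200 mg/L stock in DMF was diluted with distilled water. Cabbage leaf disks (6 × 2 cm) were sprayed for 3 s, dried, and placed individually in glass tubes. Each disk received 30 second-instar larvae. Mortality was scored at 2 days; triplicate.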

Test [11] deals with Plutella xylostella. The experiment in a line: Insecticidal activity against Plutella xylostella (diamondback moth) s-instar larvae infected in fresh cabbage leaves assessed as larvicidal activity at 0.001 mg/L measured 2 days post dose. The method in brief: as §3
The test system of test [12] is Plutella xylostella. Briefly: Insecticidal activity against Plutella xylostella (diamondback moth) s-instar larvae infected in fresh cabbage leaves assessed as larvicidal activity at 0.01 mg/L measured 2 days post dose. The method in brief:
as §3

Test [13] concerns Plutella xylostella. The experiment in a line: Insecticidal activity against Plutella xylostella (diamondback moth) s-instar larvae infected in fresh cabbage leaves assessed as larvicidal activity at 1 mg/L measured 2 days post dose. The method in brief: as §3
Test [14] relates to Plutella xylostella. Briefly: Insecticidal activity against Plutella xylostella (diamondback moth) s-instar larvae infected in fresh cabbage leaves assessed as larvicidal activity at 0.1 mg/L measured 2 days post dose. Put shortly: as §3
Test [15] relates to Plutella xylostella. Briefly: Insecticidal activity against Plutella xylostella (diamondback moth) s-instar larvae infected in fresh cabbage leaves assessed as larvicidal activity measured 2 days post dose. As to conditions: 48 h. Put shortly: as §3

On to `Cc1cc(Cl)cc(C(=O)NC2CCCCC2)c1NC(=O)NC(=O)c1cc(C(F)(F)F)nn1-c1ncccc1Cl`, for which the Activity with Mythimna separata [1] worked out at 0%.

With `Cc1cc(Cl)cc(C(=O)NC2CCCCC2)c1NC(=S)NC(=O)c1cc(Br)nn1-c1ncccc1Cl`, the Activity with Culex pipiens pallens [2] is 40%; in the test with Mythimna separata [1] it was 0%.

As for `O=C(NC(=O)c1cc(C(F)(F)F)nn1-c1ncccc1Cl)Nc1ccc(Cl)cc1C(=O)NC1CC1`, the Activity in the test on Mythimna separata [1] stood at 30%.

Regarding `Cc1cc(Cl)cc(C(=O)NC(C)(C)C)c1NC(=S)NC(=O)c1cc(Br)nn1-c1ncccc1Cl`, the Activity in the test on Culex pipiens pallens [3] is 30%; in the test with Culex pipiens pallens [2], 100%; in the test with Culex pipiens pallens [4], 90%; in the test on Mythimna separata [5] it was 40%; with Mythimna separata [6], 100%; in the test on Mythimna separata [7], 100%. In addition, the Activity with Mythimna separata [8], in the test with Mythimna separata [9] and in the test with Mythimna separata [1] was 100% in each case.

Consider `CCCNC(=O)c1cc(Cl)ccc1NC(=O)NC(=O)c1cc(C(F)(F)F)nn1-c1ncccc1Cl`, for which the Activity in the test with Mythimna separata [1] is 0%.

For the molecule `CCNC(=O)c1cc(Cl)cc(C)c1NC(=S)NC(=O)c1cc(C(F)(F)F)nn1-c1ncccc1Cl`, the Activity in the test with Plutella xylostella [10] came to 100%; with Mythimna separata [5], 0%; in the test with Mythimna separata [6] it was 100%; in the test with Mythimna separata [7] it was 100%; in the test on Mythimna separata [8], 100%; in the test with Mythimna separata [9] it was 100%. Further, the Activity was 100% in the test on Mythimna separata [1]; 29% in the test on Plutella xylostella [11]; 86% in the test with Plutella xylostella [12]; 100% with Plutella xylostella [13]; 100% in the test with Plutella xylostella [14].

As for `Cc1cc(Cl)cc(C(=O)NC(C)(C)C)c1NC(=O)NC(=O)c1cc(C(F)(F)F)nn1-c1ncccc1Cl`, the Activity in the test on Mythimna separata [1] was 60%.

Take `CCCCNC(=O)c1cc(Cl)cc(C)c1NC(=O)NC(=O)c1cc(C(F)(F)F)nn1-c1ncccc1Cl`: the Activity in the test on Mythimna separata [1] stood at 40%.

For the molecule `CNC(=O)c1cc(Cl)cc(C)c1NC(=O)NC(=O)c1cc(C(F)(F)F)nn1-c1ncccc1Cl`, the Activity in the test on Mythimna separata [9] is recorded as 20%; with Mythimna separata [1], 100%.

With `Cc1cc(Cl)cc(C(=O)NC(C)C)c1NC(=O)NC(=O)c1cc(C(F)(F)F)nn1-c1ncccc1Cl`, the Activity in the test with Mythimna separata [1] was determined as 70%.

Regarding `Cc1cc(Cl)cc(C(=O)NC2CC2)c1NC(=S)NC(=O)c1cc(C(F)(F)F)nn1-c1ncccc1Cl`, the Activity in the test with Plutella xylostella [10] was 100%; in the test with Mythimna separata [5], 30%; with Mythimna separata [6] it was 100%; in the test with Mythimna separata [7], 100%; in the test on Mythimna separata [8], 100%; with Mythimna separata [9] it was 100%. Further, the Activity with Mythimna separata [1] is on record as 100%; with Plutella xylostella [11], 71%; in the test on Plutella xylostella [12] it was 100%; in the test with Plutella xylostella [13], 100%; in the test with Plutella xylostella [14], 100%. The LC50 with Plutella xylostella [15] was 0.25 ng/mL (≈ 0.449 nM).

Consider `CNC(=O)c1cc(Cl)cc(C)c1NC(=S)NC(=O)c1cc(Br)nn1-c1ncccc1Cl`, for which the Activity with Culex pipiens pallens [2] stood at 60%; in the test on Culex pipiens pallens [4], 20%; in the test on Mythimna separata [5] it was 50%; with Mythimna separata [6], 100%; in the test with Mythimna separata [7] it was 100%; in the test on Mythimna separata [8] it was 100%. Also, the Activity in the test on Mythimna separata [9] and with Mythimna separata [1] was 100% throughout.

As for `Cc1cc(Cl)cc(C(=O)NC2CCCCC2)c1NC(=S)NC(=O)c1cc(C(F)(F)F)nn1-c1ncccc1Cl`, the Activity amounted to 30% in the test on Plutella xylostella [10], 40% with Mythimna separata [1] and 0% in the test on Plutella xylostella [13].

Take `Cc1cccc(C(=O)NC(C)C)c1NC(=S)NC(=O)c1cc(Cl)nn1-c1ncccc1Cl`: the Activity turned out to be 20% with Culex pipiens pallens [2]; 0% in the test with Mythimna separata [5]; 100% in the test on Mythimna separata [6]; 100% in the test with Mythimna separata [7]; 100% in the test on Mythimna separata [8]; 100% with Mythimna separata [9]. Besides, the Activity in the test with Mythimna separata [1] is 100%.

`Cc1cccc(C(=O)NC2CC2)c1NC(=O)NC(=O)c1cc(C(F)(F)F)nn1-c1ncccc1Cl`: the Activity with Mythimna separata [9] was found to be 80%; with Mythimna separata [1], 100%.

Consider `Cc1cccc(C(=O)NCCC(C)C)c1NC(=S)NC(=O)c1cc(Cl)nn1-c1ncccc1Cl`, for which the Activity was determined as 10% with Culex pipiens pallens [2] and 60% in the test with Mythimna separata [1].

Regarding `Cc1cc(Br)cc(C(=O)NC(C)C)c1NC(=S)NC(=O)c1cc(Br)nn1-c1ncccc1Cl`, the Activity with Culex pipiens pallens [3] came out at 30%; in the test on Culex pipiens pallens [2] it was 90%; with Culex pipiens pallens [4] it was 70%; in the test on Mythimna separata [5] it was 0%; in the test on Mythimna separata [6], 100%; in the test on Mythimna separata [7], 100%. Besides, the Activity with Mythimna separata [8], with Mythimna separata [9] and in the test on Mythimna separata [1] was 100% throughout.

Take `Cc1cc(Cl)cc(C(=O)NC2CC2)c1NC(=O)NC(=O)c1cc(C(F)(F)F)nn1-c1ncccc1Cl`: the Activity with Mythimna separata [1] came to 20%.

As for `CNC(=O)c1cc(Cl)cc(C)c1NC(=S)NC(=O)c1cc(Cl)nn1-c1ncccc1Cl`, the Activity with Culex pipiens pallens [2] came to 70%; in the test with Culex pipiens pallens [4], 30%; in the test on Mythimna separata [6] it was 40%; in the test with Mythimna separata [7] it was 100%; with Mythimna separata [8], 100%; in the test with Mythimna separata [9], 100%. For the same molecule, the Activity in the test on Mythimna separata [1] came to 100%.

As to `Cc1cccc(C(=O)NCCC(C)C)c1NC(=S)NC(=O)c1cc(Br)nn1-c1ncccc1Cl`, the Activity with Culex pipiens pallens [2] stood at 20%; with Mythimna separata [9], 30%; in the test with Mythimna separata [1], 100%.

With `Cc1cc(Br)cc(C(=O)NCc2ccccc2)c1NC(=S)NC(=O)c1cc(C(F)(F)F)nn1-c1ncccc1Cl`, the Activity with Plutella xylostella [10] came to 100%; in the test with Mythimna separata [6] it was 0%; in the test with Mythimna separata [7], 100%; with Mythimna separata [8], 100%; with Mythimna separata [9], 100%; in the test on Mythimna separata [1], 100%. In addition, the Activity in the test on Plutella xylostella [11] is given as 57%; in the test on Plutella xylostella [12] it was 100%; with Plutella xylostella [13], 100%; in the test with Plutella xylostella [14], 100%. Further, the median lethal concentration (LC50) in the test on Plutella xylostella [15] came to 0.65 ng/mL (≈ 0.997 nM).

With `Cc1cc(Br)cc(C(=O)NC2CC2)c1NC(=O)NC(=O)c1cc(C(F)(F)F)nn1-c1ncccc1Cl`, the Activity in the test with Mythimna separata [9] was 0%; in the test with Mythimna separata [1], 100%.

With `Cc1cc(Br)cc(C(=O)NC(C)C)c1NC(=S)NC(=O)c1cc(Cl)nn1-c1ncccc1Cl`, the Activity was 20% in the test with Culex pipiens pallens [3]; 90% in the test on Culex pipiens pallens [2]; 60% in the test on Culex pipiens pallens [4]; 40% in the test with Mythimna separata [8]; 80% in the test on Mythimna separata [9]; 100% in the test with Mythimna separata [1].

With `CCCNC(=O)c1cccc(C)c1NC(=O)NC(=O)c1cc(C(F)(F)F)nn1-c1ncccc1Cl`, the Activity in the test with Mythimna separata [1] is 60%.

These data come from ChEMBL document CHEMBL3046803, “Synthesis and insecticidal activities of novel anthranilic diamides containing acylthiourea and acylurea” (2012).
